Experimental findings from ChEMBL document CHEMBL3120122, “Highly potent HCV NS4B inhibitors with activity against multiple genotypes” (J Med Chem, 2014) are described below.

A short description of data set [1]: Cytotoxicity against human HuH7 cells. Format: cell-based, Huh-7.
The subject of data set [2] is Hepatitis C virus. Kind of data set: Antiviral activity against HCV Con1 expressing wild type NS4B infected in human HuH7 cells assessed as inhibition of viral RNA replication after 3 days by dual-glo luciferase reporter gene assay. In kind it is functional, organism-based, Hepacivirus hominis. The conditions noted are these: isolate Con1, Huh-7, 72 h. Put shortly: (§1)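 Measured in HCV replicon assays, not infection, using genotype 1a, 1b and 2a (JFH) replicons; the read-out is inhibition of replicon replication.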

Data set [3] relates to Hepatitis C virus. Kind of data set: Antiviral activity against HCV JFH-1 expressing NS4B infected in human HuH7 cells assessed as inhibition of viral RNA replication after 3 days by dual-glo luciferase reporter gene assay. The conditions noted are these: JFH-1, Huh-7, 72 h. Format: functional, organism-based, Hepacivirus hominis.
The test system of data set [4] is Hepatitis C virus. Kind of data set: Antiviral activity against HCV Con1 expressing NS4B H94N mutant infected in human HuH7 cells assessed as inhibition of viral RNA replication after 3 days by dual-glo luciferase reporter gene assay. Format: functional, organism-based, Hepacivirus hominis. The following applies: isolate Con1, Huh-7, 72 h. Put shortly: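 Tested in the HCV genotype 1b replicon assay carrying the NS4B H94N substitution, alongside the matched 1a, 1b and 2a-JFH replicon screens.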

A short description of data set [5]: Lipophilicity, log D of the compound at pH 7.4 by chromatographic analysis. Format: physicochemical. The conditions noted are these: buffer.
Data set [6] is described as follows: Intrinsic clearance in human liver microsomes at 3 uM after 1 hr in presence of NADPH and UDP-glucuronic acid. In kind it is ADME. The following applies: read-out: CLH (converted).
Data set [7] can be described thus: Intrinsic clearance in rat liver microsomes at 3 uM after 1 hr in presence of NADPH and UDP-glucuronic acid. In kind it is ADME. The following applies: read-out: CLH (converted).
Data set [8] can be described thus: Half life in iv dosed Sprague-Dawley rat administered as 30 mins infusion. Format: ADME, organism-based. The following applies: in vivo.
Data set [9] is described as follows: Clearance in iv dosed Sprague-Dawley rat administered as 30 mins infusion. The conditions noted are these: in vivo. Format: ADME, organism-based.
Data set [10] can be described thus: Volume of distribution at steady state in iv dosed Sprague-Dawley rat administered as 30 mins infusion. Format: ADME, organism-based. The following applies: in vivo, read-out: Vdss.
Data set [11] can be described thus: Selectivity ratio of EC50 for HCV JFH-1 expressing NS4B to EC50 for HCV Con1 expressing wild type NS4B. In kind it is functional.
A short description of data set [12]: Oral bioavailability in Sprague-Dawley rat. Format: ADME, organism-based. The conditions noted are these: in vivo.
The subject of data set [13] is Hepatitis C virus. Briefly: Antiviral activity against HCV S52 expressing NS4B infected in human HuH7 cells assessed as inhibition of viral RNA replication after 3 days by dual-glo luciferase reporter gene assay. In kind it is functional, organism-based, Hepacivirus hominis. The following applies: S52, Huh-7, 72 h.
Data set [14] relates to Hepatitis C virus. Kind of data set: Antiviral activity against HCV genotype 2b expressing full length NS4B infected in human HuH7 cells assessed as inhibition of viral RNA replication after 3 days by dual-glo luciferase reporter gene assay. Format: functional, organism-based, Hepacivirus hominis. The conditions noted are these: Huh-7, 72 h.
Data set [15] concerns Hepatitis C virus. Kind of data set: Antiviral activity against HCV genotype 6a expressing NS4B infected in human HuH7 cells assessed as inhibition of viral RNA replication after 3 days by dual-glo luciferase reporter gene assay. The conditions noted are these: Huh-7, 72 h. Format: functional, organism-based, Hepacivirus hominis.
For data set [16], the system named is Hepatitis C virus. Kind of data set: Antiviral activity against HCV H77 expressing wild type NS4B infected in human HuH7 cells assessed as inhibition of viral RNA replication after 3 days by dual-glo luciferase reporter gene assay. Format: functional, organism-based, Hepacivirus hominis. The conditions noted are these: genotype 1a H77, Huh-7, 72 h. Put shortly: as §1

Data set [17] has as its system Hepatitis C virus. Briefly: Antiviral activity against HCV ED43 expressing NS4B infected in human HuH7 cells assessed as inhibition of viral RNA replication after 3 days by dual-glo luciferase reporter gene assay. In kind it is functional, organism-based, Hepacivirus hominis. The following applies: ED43, Huh-7, 72 h.
For data set [18], the system named is Hepatitis C virus. Kind of data set: Antiviral activity against HCV Con1 expressing NS4B H94S mutant infected in human HuH7 cells assessed as inhibition of viral RNA replication after 3 days by dual-glo luciferase reporter gene assay. In kind it is functional, organism-based, Hepacivirus hominis. The following applies: isolate Con1, Huh-7, 72 h.
The nature of data set [19]: Displacement of tritium labeled (R)-6-cyclopropyl-4-methyl-N-(morpholin-3-ylmethyl)-8-(trifluoromethyl)quinoline-2-carboxamide from recombinant HCV genotype 1b C-terminal His6-tagged NS4B expressed in baculovirus infected insect SF9 cells after overnight incubation by scintillation proximity assay. Also on record: species or system Hepatitis C virus subtype 1b.
Data set [20] relates to Hepatitis C virus. Briefly: Selectivity ratio of EC50 for HCV Con1 expressing NS4B H94N mutant to EC50 for HCV Con1 expressing wild type NS4B. In kind it is functional, Hepacivirus hominis, isolate Con1.

Consider `Cc1cc(-c2nnc(N[C@H]3C[C@H](O)C3)o2)nc2c(C(C)(C)C)cc(OCC(F)(F)F)cc12`, for which the half-maximal cytotoxic concentration (CC50) in [1] amounted to 25900 nM. Besides, the EC50 with Hepatitis C virus [2] is 3.5 nM; in the data set with Hepatitis C virus [3], 5220 nM; in the data set with Hepatitis C virus [4] it was 714 nM.
Turning to `Cc1cc(-c2nnc(Nc3ccccc3)o2)nc2c(C(F)(F)F)cc(-c3ccccc3)cc12`, the CC50 in data set [1] turned out to be 86400 nM. The chromatographic logD in [5] came out at 5.6. The results for the EC50 in the data set on Hepatitis C virus [2] and in the data set with Hepatitis C virus [3] were 5.9 nM and more than 20000 nM, respectively. For the same compound, the CLint scaled at 3 µM was 7.67 mL/min/kg in data set [6] and 11.7 mL/min/kg in data set [7]. The compound further had a half-life in data set [8] of 2.3 h. The same compound had a clearance in data set [9] of 17.5 mL/min/kg. In [10], the Vd came out at 1.8 L/kg.
`Cc1cc(-c2nnc(NC3CCCC3)o2)nc2c(C(C)(C)C)cc(NCC(F)(F)F)cc12`: the CC50 in data set [1] turned out to be 15800 nM. In data set [5], this compound had a chromatographic logD of 4.6. Moreover, the EC50 in the data set on Hepatitis C virus [2] is 0.15 nM; with Hepatitis C virus [3] it was 525 nM; in the data set on Hepatitis C virus [4] it was 5.2 nM.
The matching figures for `Cc1cc(-c2nnc(N[C@H]3C[C@](O)(C(F)F)C3)o2)nc2c(C(C)(C)C)cc(OCC(F)(F)F)cc12`: 6240 nM, 4.1, 0.32 nM, 684 nM and 3.4 nM.
In turn, `Cc1cc(-c2nnc(NC3CCCC3)o2)nc2c(C(C)(C)C)cc(OCC(F)(F)F)cc12` returned a chromatographic logD in [5] of 4.9. The EC50 with Hepatitis C virus [2] came out at 0.63 nM; with Hepatitis C virus [3], 3030 nM; in the data set with Hepatitis C virus [4] it was 35 nM.
With `Cc1cc(-c2nnc(NCC3OCCO3)o2)nc2c(C(C)(C)C)cc(NCC(F)(F)F)cc12`, the midpoint of cytotoxicity in data set [1], the CC50, lay at 16000 nM. Moreover, in data set [5], the chromatographic logD stood at 3.6. For the same compound, the EC50 was 0.15 nM with Hepatitis C virus [2], 1100 nM in the data set on Hepatitis C virus [3] and 4.3 nM in the data set with Hepatitis C virus [4].
For `COc1cc(C(F)(F)F)c2nc(-c3nnc(NCC4OCCO4)o3)cc(C)c2c1`, in data set [1], the CC50 was 50000 nM. Besides, the chromatographic logD in data set [5] amounted to 3.4. Further, the concentration for a half-maximal effect (EC50) with Hepatitis C virus [2] is 32 nM; in the data set with Hepatitis C virus [4], 719 nM.
For the compound `Cc1cc(-c2nnc(N[C@@H]3CCC[C@H](O)C3)o2)nc2c(C(C)(C)C)cc(NCC(F)(F)F)cc12`, the CC50 in [1] came to 6250 nM. The Ratio EC50 in [11] turned out to be 30. In data set [5], this compound came in with a chromatographic logD of 3.6. Moreover, the bioavailability in data set [12] worked out at 88%. In addition, the EC50 in the data set with Hepatitis C virus [2] was found to be 0.09 nM; in the data set on Hepatitis C virus [13] it was 3.7 nM; with Hepatitis C virus [14], 0.6 nM; with Hepatitis C virus [15], 3.1 nM; in the data set with Hepatitis C virus [3], 3 nM; with Hepatitis C virus [16], 0.08 nM. For the same compound, the EC50 with Hepatitis C virus [4] is 0.6 nM; in the data set with Hepatitis C virus [17], 0.9 nM; in the data set with Hepatitis C virus [18], 0.34 nM. The CLint scaled at 3 µM in data set [6] is 3.67 mL/min/kg; in data set [7], 4 mL/min/kg. The same compound showed a half-life in data set [8] of 11 h. The compound further showed a clearance in data set [9] of 10.8 mL/min/kg. Further, in data set [10], the Vd came to 2.4 L/kg.
`Cc1cc(-c2nnc(N[C@@H]3CCC[C@H](O)C3)o2)nc2c(C(C)(C)C)cc(OCC(F)(F)F)cc12` had a CC50 in data set [1] of 20900 nM. For the same compound, in data set [11], the Ratio EC50 amounted to 300. For the same compound, in data set [5], the chromatographic logD was 4. For the same compound, the EC50 came out at 0.32 nM in the data set on Hepatitis C virus [2]; 30 nM in the data set on Hepatitis C virus [13]; 0.9 nM with Hepatitis C virus [14]; 96 nM in the data set with Hepatitis C virus [3]; 0.09 nM with Hepatitis C virus [16]; 5.5 nM in the data set with Hepatitis C virus [4]. Besides, in the data set with Hepatitis C virus [17], the EC50 was determined as 1.5 nM.
Regarding `Cc1cc(-c2nnc(NCC3OCCO3)o2)nc2c(C(F)(F)F)cc(OCC(F)(F)F)cc12`, the CC50 in data set [1] worked out at 26600 nM. The same compound returned a chromatographic logD in [5] of 3.6. Also, the EC50 in the data set on Hepatitis C virus [2] is 5 nM; with Hepatitis C virus [3], 15600 nM; with Hepatitis C virus [4], 206 nM.
Take `Cc1cc(-c2nnc(NCC3OCCO3)o2)nc2c(C(C)(C)C)cc(OCC(F)(F)F)cc12`: in data set [1], the CC50 was 20400 nM. In [19], the Kd worked out at 31 nM. The results for the Ratio EC50 (in data set [11]; with Hepatitis C virus [20]) were 2720 and 42, respectively. This compound also gave a chromatographic logD in data set [5] of 3.9. The concentration for a half-maximal effect (EC50) in the data set on Hepatitis C virus [2] was found to be 1.3 nM; in the data set with Hepatitis C virus [3], 3580 nM; in the data set on Hepatitis C virus [16] it was 0.9 nM; in the data set with Hepatitis C virus [4], 54 nM.
`Cc1cc(-c2nnc(N[C@H]3CCC[C@@H](O)C3)o2)nc2c(C(C)(C)C)cc(NCC(F)(F)F)cc12`: the concentration giving a half-maximal response (EC50) with Hepatitis C virus [3] is 201 nM.
In [1], `Cc1cc(-c2nnc(N[C@H]3C[C@@H](O)C3)o2)nc2c(C(C)(C)C)cc(OCC(F)(F)F)cc12` had a CC50 of 10800 nM. The chromatographic logD in data set [5] was 3.4. Moreover, the EC50 with Hepatitis C virus [2] was 1.3 nM; in the data set on Hepatitis C virus [3], 208 nM; in the data set on Hepatitis C virus [4], 41 nM.
With `Cc1cc(-c2nnc(N[C@H]3C[C@](O)(C(F)F)C3)o2)nc2c(C(C)(C)C)cc(NCC(F)(F)F)cc12`, in data set [1], the CC50 was found to be 5440 nM. Besides, the Ratio EC50 in data set [11] was 312. The chromatographic logD in data set [5] stood at 3.7. In data set [12], this compound yielded a bioavailability of 25%. Also, the EC50 with Hepatitis C virus [2] stood at 0.08 nM; in the data set with Hepatitis C virus [13] it was 2.3 nM; in the data set with Hepatitis C virus [14], 0.16 nM; in the data set with Hepatitis C virus [3], 25 nM; in the data set with Hepatitis C virus [16], 0.05 nM; with Hepatitis C virus [4], 0.74 nM. Besides, the results for the concentration for a half-maximal effect (EC50) with Hepatitis C virus [17] and in the data set with Hepatitis C virus [18] were 0.76 nM and 4.4 nM, respectively. The CLint scaled at 3 µM was 3.33 mL/min/kg in data set [6] and 3.67 mL/min/kg in [7]. In [8], this compound showed a half-life of 5.2 h. The clearance in data set [9] was 14.5 mL/min/kg. In addition, the Vd in data set [10] was 5 L/kg.
